Results gathered from unrelated publications.
Each line is one published result; the experiments were not run side by side.
Organism: Aspergillus fumigatus
Read-out: microbial growth

For CC1=NN(CNC(=O)c2ccccn2)C(=O)C1=NNn1c(-c2ccccc2)nc2ccccc2c1=O, the MIC was 104 µM (broth dilution).
CCCCCCCCCCCCCC(O)CC(O)CO (stereo not shown) has an IC50 of greater than 200 µg/mL (resazurin; ATCC204305).
C[C@@H]1[C@H](O)[C@@H](C)/C=C/C=C/C=C/C=C/C=C/C=C/C=C/[C@H](O[C@@H]2O[C@H](C)[C@@H](O)[C@H](N)[C@@H]2O)C[C@@H]2O[C@](O)(C[C@@H](O)C[C@@H](O)[C@H](O)CC[C@@H](O)C[C@@H](O)CC(=O)O[C@H]1C)C[C@H](O)[C@H]2C(=O)O has an IC50 of 860 nM (ATCC204305).
With C=CCCCCCCCCCCCC(O)CC(O)CO (stereo not shown) the IC50 was greater than 200 µg/mL (resazurin; ATCC204305).
With Clc1ccccc1C(c1ccccc1)(c1ccccc1)n1ccnc1 the inhibition zone was 22 mm (disc diffusion; 20000 µg/mL).
For C[C@@H]1[C@H](O)[C@@H](C)/C=C/C=C/C=C/C=C/C=C/C=C/C=C/[C@H](O[C@@H]2O[C@H](C)[C@@H](O)[C@H](N)[C@@H]2O)C[C@@H]2O[C@](O)(C[C@@H](O)C[C@@H](O)[C@H](O)CC[C@@H](O)C[C@@H](O)CC(=O)O[C@H]1C)C[C@H](O)[C@H]2C(=O)O, the MIC was 0.5 µg/mL (broth dilution; MF5668).
The MIC of CC1=NN(CNC(=O)c2ccccc2)C(=O)C1=NNn1c(-c2ccccc2)nc2ccccc2c1=O is reported as 104 µM (broth dilution).
With OC(Cn1cncn1)(Cn1cncn1)c1ccc(F)cc1F the MIC was greater than 128 µg/mL (broth dilution; MF5668).
C#CCCCCCCCCCCCC(O)CC(O)CO (stereo not shown) has an IC50 of greater than 200 µg/mL (resazurin; ATCC204305).
The MIC of O=C1NN=C(N=Cc2ccc(O)c(O)c2)C1=NNn1c(-c2ccccc2)nc2ccccc2c1=O is reported as 53.5 µM (broth dilution).
